Measured values from ChEMBL document CHEMBL4041500, “Attenuation of Mycobacterium species through direct and macrophage mediated pathway by unsymmetrical diaryl urea” (Eur J Med Chem, 2017).
Converted amounts (≈) assume the structure as drawn. The source made the active and inactive calls. The rule behind the calls is not given here.

Assays:
[1] = test system: Mycolicibacterium smegmatis; experiment: Antimycobacterial activity against Mycobacterium smegmatis MC2 155 after 48 hrs by serial dilution method; type: functional; details: str. MC2 155, 48 h
Summary of the method: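 M. smegmatis grown in Middlebrook 7H9 with 10% albumin–dextrose complex and 0.03% Tween80 at 37 °C. Twofold serial dilutions of compound were combined with mid-log culture diluted to OD570 0.01, giving a final range of […] in 7H9 broth. Incubated in ambient air at 37 °C for 48 h. MIC taken as the lowest concentration preventing visible growth.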

[2] = test system: Mycobacterium tuberculosis; experiment: Antimycobacterial activity against Mycobacterium tuberculosis H37Rv ATCC 27294 after 7 days by microplate alamar blue assay; type: functional; details: H37Rv ATCC 27294, 168 h
Summary of the method: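 MABA run in 7H12 medium in 96-well plates for 7 days at 37 °C. Alamar Blue and Tween 80 were then added for a further 24 h. Fluorescence was read at 530/590 nm. MIC was the lowest concentration giving a 90% fluorescence (or luminescence) reduction versus controls. Luciferase reporter strains or intracellular ATP were used for compounds with background fluorescence. Isoniazid and rifampin were run as controls.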

HepG2 = experiment: Cytotoxicity against human HepG2 cells assessed as reduction in cell viability after 72 hrs by MTT assay; type: cell-based; details: hepg2, 72 h
Summary of the method: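 HepG2 cells grown in Eagle's MEM with 10% FBS at 37 °C and 5% CO2. Cells were scraped, resuspended at ~1 × 10^6 cells/mL, plated and left 24 h, then exposed to compound at 400 to 0.2 µg/mL for 72 h. Viability read by MTT assay. IC50 (50% loss of viability) taken from a dose–response curve versus log10 concentration.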

[3] = test system: Mycolicibacterium smegmatis; experiment: Inhibition of alpha-mycolic acid biosynthesis in Mycobacterium smegmatis MC2 155 assessed as reduction in [1-14C]acetate incorporation at 5 times antibacterial MIC preincubated for 90 mins followed by [1-14C]acetate addition measured after 1 hr by liquid scintillation counting based TLC method; type: functional; details: str. MC2 155
[4] = test system: Mycolicibacterium smegmatis; experiment: Inhibition of alpha'-mycolic acid biosynthesis in Mycobacterium smegmatis MC2 155 assessed as reduction in [1-14C]acetate incorporation at 5 times antibacterial MIC preincubated for 90 mins followed by [1-14C]acetate addition measured after 1 hr by liquid scintillation counting based TLC method; type: functional; details: str. MC2 155
[5] = test system: Mycolicibacterium smegmatis; experiment: Inhibition of epoxy-mycolic acid biosynthesis in Mycobacterium smegmatis MC2 155 assessed as reduction in [1-14C]acetate incorporation at 5 times antibacterial MIC preincubated for 90 mins followed by [1-14C]acetate addition measured after 1 hr by liquid scintillation counting based TLC method; type: functional; details: str. MC2 155
[6] = test system: Mycolicibacterium smegmatis; experiment: Inhibition of fattyacid biosynthesis in Mycobacterium smegmatis MC2 155 assessed as reduction in [1-14C]acetate incorporation at 5 times antibacterial MIC preincubated for 90 mins followed by [1-14C]acetate addition measured after 1 hr by liquid scintillation counting based TLC method; type: functional; details: str. MC2 155
Peritoneal macrophage = experiment: Cytotoxicity against Balb/c mouse peritoneal macrophages assessed as reduction in cell viability after 48 hrs by MTT assay; type: cell-based
Summary of the method: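 Murine peritoneal macrophages, 1 × 10^6 cells/well, exposed to compound at 0.1 to 250 µg/ml in RPMI-1640 with 10% FBS for 48h. MTT (5 mg/ml) added for 3 h at 37°C, formazan dissolved in 0.04M HCl in isopropanol for 15 min at room temperature, absorbance read at 570 nm. IC50 (50% loss of viability) taken from a dose–response curve of percentage activity versus log10 concentration.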

[7] = test system: Mycobacterium tuberculosis; experiment: Antimycobacterial activity against Mycobacterium tuberculosis MC2 6030 after 2 to 3 weeks by agar plate method; type: functional
Summary of the method: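 Strain mc²6030 is a pantothenate auxotroph lacking RD1, grown at 37 °C in Sauton's medium plus 20 μg/ml pantothenic acid. Serial 10-fold dilutions of actively growing culture were plated on 7H10/OADC agar with 20 μg/ml pantothenic acid and increasing compound concentrations, from 10 mg/ml DMSO stocks. Plates were held 2–3 weeks at 37 °C. MIC was the concentration inhibiting 99% of growth; isoniazid served as control.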

[8] = test system: Mycolicibacterium smegmatis; experiment: Antimycobacterial activity against Mycobacterium smegmatis MC2 155 infected in Balb/c mouse peritoneal macrophages assessed as increase in iNOS2 mRNA expression at 5 ug/ml after 6 hrs RT-PCR method; type: functional; details: str. MC2 155
Summary of the method: (§1)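 BALB/c peritoneal macrophages were cultured 48 h in RPMI-1640 with 10% FBS. Cells at 2 × 10⁶/ml were infected with mid-log, PBS-washed mc²155 at a macrophage:bacteria ratio of 1:10 for 6 h, then washed three times. Compound was added at 5 µg/mL for another 6 h. Total RNA was taken up in Trizol, 1 µg was used for cDNA, and PCR ran 40 cycles (94 °C 45 s, 60 °C 1 min, 72 °C 1 min).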

[9] = test system: Mycolicibacterium smegmatis; experiment: Antimycobacterial activity against Mycobacterium smegmatis MC2 155 infected in Balb/c mouse peritoneal macrophages assessed as upregulation of IL-12 mRNA expression at 5 ug/ml after 6 hrs RT-PCR method; type: functional; details: str. MC2 155; summary of the method: as §1
[10] = test system: Mycolicibacterium smegmatis; experiment: Antimycobacterial activity against Mycobacterium smegmatis MC2 155 infected in Balb/c mouse peritoneal macrophages assessed as upregulation of IFN-gamma mRNA expression at 5 ug/ml after 6 hrs RT-PCR method; type: functional; details: str. MC2 155; summary of the method: as §1
[11] = test system: Mycolicibacterium smegmatis; experiment: Antimycobacterial activity against Mycobacterium smegmatis MC2 155 infected in Balb/c mouse peritoneal macrophages assessed as downregulation of IL-10 mRNA expression at 5 ug/ml after 6 hrs RT-PCR method; type: functional; details: str. MC2 155; summary of the method: as §1
[12] = test system: Mycobacterium tuberculosis; experiment: Antimycobacterial activity against Mycobacterium tuberculosis H37Rv ATCC 27294 at 50 ug/ml after 7 days by microplate alamar blue assay relative to control; type: functional; details: H37Rv ATCC 27294, 168 h

Compound | MIC [1] [µg/mL] | MIC90 [2] [µg/mL] | Activity (HepG2) [µg/mL] | inhibition [3] | inhibition [4] | inhibition [5] | inhibition [6] | Activity (Peritoneal macrophage) [µg/mL] | MIC99 [7] [µg/mL] | Activity [8] | Activity [9] | Activity [10] | Activity [11] | inhibition at 50 µg/mL [12] [%]
CC(C)=CCOc1cccc(NC(=O)Nc2cccc(C(=O)O)c2)c1 | 12.5 (≈ 36.7 µM) | 16.5 (≈ 48.5 µM) | 132.6 | inactive | inactive | Active | inactive | 120.4 |  |  |  |  |  | 
CC(C)=CCOc1cccc(NC(=O)Nc2cccc(C(F)(F)F)c2)c1 | 3.12 (≈ 8.56 µM) | 40.2 (≈ 110 µM) | 135.6 |  |  | Active | inactive | 116.7 |  |  |  |  |  | 
CC(C)=CCOc1cccc(NC(=O)Nc2ccccc2C)c1 | 12.5 (≈ 40.3 µM) | 5.2 (≈ 16.8 µM) | 163.4 | inactive | inactive | Active | inactive | 140.5 | 1 (≈ 3.22 µM) | Active | Active | Active | Active | 
CC(C)=CCOc1cccc(NC(=O)Nc2cccc([N+](=O)[O-])c2)c1 | 3.21 (≈ 9.4 µM) | 6 (≈ 17.6 µM) | 113.7 | inactive | inactive | Active | inactive | 94.1 | 2 (≈ 5.86 µM) | Active | inactive | inactive | Active | 
CC(C)=CCOc1cccc(NC(=O)Nc2cccc(C#N)c2)c1 | 25 (≈ 77.8 µM) | 9.2 (≈ 28.6 µM) | 172.6 | inactive | inactive | Active | inactive | 159.4 |  | Active | Active | Active | Active | 
CC(C)=CCOc1cccc(NC(=O)Nc2cccc(F)c2)c1 | 25 (≈ 79.5 µM) | > 50 | 94 |  |  | Active | inactive | 83.7 |  |  |  |  |  | 89
CC(C)=CCOc1ccc(NC(=O)Nc2ccccc2)cc1 | 25 (≈ 84.4 µM) | 43.1 (≈ 145 µM) | 124.7 | inactive | inactive | inactive | inactive | 109.5 | 30 (≈ 101 µM) |  |  |  |  | 
CCCCOc1ccc(NC(=O)Nc2ccccc2C)cc1 | 100 (≈ 335 µM) | 7 (≈ 23.5 µM) | 130.5 | inactive | inactive | Active | inactive | 125.7 | 100 (≈ 335 µM) |  |  |  |  | 
